Experimental data of several laboratories.
EGFR G719S: Epidermal growth factor receptor (EGFR, Homo sapiens, UniProt P00533, G719S)
EGFR L858R: Epidermal growth factor receptor (EGFR, Homo sapiens, UniProt P00533, L858R)
EGFR: Epidermal growth factor receptor (EGFR, Homo sapiens, UniProt P00533)
EGFR A750P/del747-749: Epidermal growth factor receptor (EGFR, Homo sapiens, UniProt P00533, A750P/del747-749)

C[C@H]1CC[C@H](n2c3cnccc3c3cnc(Nc4ccc5c(n4)CCN(C(=O)CO)C5)nc32)CC1 has a remaining signal of 82% (Epidermal growth factor receptor (EGFR, Homo sapiens, UniProt P00533, L861Q); cell-free assay; 1 µM).
With CCCCC(=O)Nc1ccc(-c2ccc3ncn(CCC)c(=O)c3c2)cn1 the remaining binding was 100% (EGFR G719S; binding, competition with immobilised ligand; 0.5 µM).
With N#Cc1ccc(NC(=O)Nc2ccccc2)cc1 the remaining binding was 75% (EGFR L858R; cell-free assay, competition with immobilised ligand; 25 µM).
The remaining binding of CN1CCN(C(=O)c2ccc(NC(=O)Nc3ccc(N(C)c4ccnc(Nc5ccc(CS(C)(=O)=O)cc5)n4)cc3)cc2)CC1 is reported as 95% (Epidermal growth factor receptor (EGFR, Homo sapiens, UniProt P00533, G719C); binding; 1 µM).
For CNC(=O)c1ccccc1Nc1nc(Nc2ccc(CO)nc2)ncc1Cl, the remaining activity was 26% (EGFR; enzyme activity, inhibitor, radiometric; 1 µM).
C1=C/COCc2cc(ccc2OCCN2CCCC2)Nc2nccc(n2)-c2cccc(c2)COC/1 gave a remaining binding of 67% (EGFR A750P/del747-749; binding; 0.1 µM).
With COc1ccc2oc(-c3ccc4nc(N)oc4c3)c/c(=N\c3ccccc3NC(=O)CCN)c2c1 the remaining binding was 97% (EGFR; binding; 1 µM).
CO[C@@H]1[C@H](N(C)C(=O)c2ccccc2)C[C@H]2O[C@]1(C)n1c3ccccc3c3c4c(c5c6ccccc6n2c5c31)C(=O)NC4 has an inhibition of 74% (EGFR A750P/del747-749; enzyme activity, inhibitor; 1 µM).
COc1ccc2[nH]c3c4[nH]c5ccc(OC)cc5c4c4c(c3c2c1)C(=O)NC4=O gave a remaining binding of 50% (EGFR L858R; binding; 1 µM).
CC#CC(=O)N1CCC[C@H]1c1nc(-c2ccc(C(=O)Nc3ccccn3)cc2)c2c(N)nccn12 has an inhibition of 0% (Epidermal growth factor receptor (EGFR, Homo sapiens, UniProt P00533, del752-759); enzyme activity, inhibitor; 1 µM).
For CS(=O)(=O)c1ccccc1Nc1nc(Nc2ccnc(CO)c2)ncc1Cl, the remaining activity was 94.8% (EGFR; enzyme activity, inhibitor, radiometric; 1 µM).
The inhibition of C=CC(=O)N1CCC([C@@H]2CCNc3c(C(N)=O)c(-c4ccc(Oc5ccccc5)cc4)nn32)CC1 is reported as 95% (EGFR G719S; cell-free assay; 1 µM).
Cc1ccc(NC(=O)c2ccnc(C(F)(F)F)c2)cc1-c1cc(OCCO)nc(N2CCOCC2)c1 has a remaining binding of 100% (EGFR G719S; binding; 1 µM).
With CNC(=O)c1ccccc1Nc1nc(Nc2ccc(CO)cc2)ncc1Cl the remaining activity was 7.68% (EGFR; enzyme activity, inhibitor, radiometric; 1 µM).
